M18AAP inhibitor – PfM18AAP enzyme inhibition; AID 1822; recombinant PfM18AAP, H-Glu-NHMec fluorogenic cleavage; inhibition, % at 7.35 µM; actives 1.2% (n = 290,000);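 active means inhibition above the campaign mean inhibition over all tested compounds plus 3 SD, cut at about 28% in these data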
Neddylation inh – blocks human cullin neddylation. P61081+Q13564. TR-FRET cullin neddylation, biochemical. inhibition, % at 25 µM. actives 0.58% (n = 360,000); in the data active means inhibition above about 36%
Target sequence (P61081 whole entry, looked up): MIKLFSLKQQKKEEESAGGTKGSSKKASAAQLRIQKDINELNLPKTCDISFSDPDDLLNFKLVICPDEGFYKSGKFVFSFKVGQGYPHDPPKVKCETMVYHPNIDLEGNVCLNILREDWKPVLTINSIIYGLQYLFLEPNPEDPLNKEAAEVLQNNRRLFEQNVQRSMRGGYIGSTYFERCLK
Target sequence (Q13564 whole entry, looked up): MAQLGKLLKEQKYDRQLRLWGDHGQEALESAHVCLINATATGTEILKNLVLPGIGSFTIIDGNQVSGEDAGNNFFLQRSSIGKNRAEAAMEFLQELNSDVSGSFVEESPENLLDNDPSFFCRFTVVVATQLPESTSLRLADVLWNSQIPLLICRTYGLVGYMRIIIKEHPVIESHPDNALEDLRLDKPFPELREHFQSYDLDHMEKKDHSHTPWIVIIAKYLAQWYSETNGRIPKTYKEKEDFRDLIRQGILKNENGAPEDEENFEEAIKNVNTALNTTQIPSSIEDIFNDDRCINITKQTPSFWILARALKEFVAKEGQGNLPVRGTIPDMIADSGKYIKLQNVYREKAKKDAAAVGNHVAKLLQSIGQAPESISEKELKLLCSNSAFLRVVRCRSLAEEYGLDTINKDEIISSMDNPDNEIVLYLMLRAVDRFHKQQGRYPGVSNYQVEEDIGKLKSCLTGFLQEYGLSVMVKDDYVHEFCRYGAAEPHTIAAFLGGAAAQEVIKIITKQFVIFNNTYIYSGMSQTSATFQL
HKDC1 inhibitor – HKDC1 (human) hexokinase inhibition; Q2TB90; recombinant HKDC1, G6PDH/diaphorase resazurin coupled fluorescence; inhibition, % at 20 µM; actives 0.16% (n = 340,000);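 active means inhibition above about 35% when tested at 20 µM, limit read from the data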
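Material: recombinant HKDC1 hexokinase; Amount: HKDC1 at 5 µg/mL; Medium: Tris pH 8.0 buffer with MgCl2, Tween-20, BSA, BME; Schedule: 90 min reaction incubation at room temperature, dark; Technique: coupled resazurin fluorescence, excitation 525 nm, emission 613 nm.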
PfGluPho inh – PfG6PD (Plasmodium falciparum) enzyme inhibition | PfGluPho enzyme, NADPH resazurin-diaphorase fluorescence | inhibition, % at 20 µM | actives 0.78% (n = 350,000);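 active means inhibition reaching at least a set limit at 20 µM in the primary screen, cut at about 59% in these data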
Neddyl inh conf – confirmation of human cullin neddylation inhibitors | TR-FRET cullin neddylation biochemical assay | calls only at 25 µM | shares compounds with Neddylation inh | actives 13% (n = 1,800) | AID 652217; in the data active means inhibition above about 40%;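 further: neddylation substrate is the cullin 1 ring ligase complex with SKP2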
Large screens that a line does not name were inactive (follow-up assays come after a bar, where shown). In the library only some 2.2% were active in any assay of this set; here they are far more common.

COc1ccc2nc(N(CCN(C)C)C(=O)c3ccc4ncsc4c3)sc2c1	none (no result: M18AAP inhibitor, HKDC1 inhibitor)
NC(=O)N/N=C\c1cc(Br)ccc1O	Neddylation inh 41 | Neddyl inh conf inactive
CC1CCN(C(=O)CSc2nc(=O)n3ccccc3n2)CC1	none (no result: M18AAP inhibitor)
COc1ccc(/C(C)=N/NC(=O)c2ccc(CSc3cccc4cccnc34)cc2)cc1OC	Neddylation inh 46 | Neddyl inh conf inactive
COC(=O)N/N=C/c1ccc(OC(=O)/C=C/c2ccco2)cc1	Neddylation inh 52 | Neddyl inh conf inactive
Cc1sc2nc(-c3cccnc3)[nH]c(=O)c2c1-c1ccccc1	Neddylation inh 42 | Neddyl inh conf inactive
c1ccc2c(c1)ncn2Cc1nnc2sc(-c3ccncc3)nn12	none
Cc1ccc(S(=O)(=O)NCC(=O)OCCOc2cccc(Cl)c2)cc1	none (no result: M18AAP inhibitor)
COc1ccc2[nH]c(C(=O)NCCCN3CCCC3=O)c(C)c2c1	none (not shown: Neddylation inh)
CCCCCNC(=O)C(c1ccncc1)n1c(=O)c(-c2ccccc2)nc2ccccc21 (stereo not given)	Neddylation inh 45 (no result: M18AAP inhibitor, HKDC1 inhibitor, PfGluPho inh) | Neddyl inh conf inactive
CCCC(C)NC(=O)C1c2ccccc2Oc2ccccc21 (stereo not given)	none
Cn1c(=O)[nH]c(=O)c2c1nc(SCCN1CCCCC1)n2Cc1ccccc1	none
O=C(COC(=O)c1ccc[nH]c1=O)NCCCc1ccccc1	none (no result: M18AAP inhibitor)
CCS(=O)(=O)Nc1ccc(C2=NN(S(=O)(=O)CC)C(c3cccs3)C2)cc1 (stereo not given)	Neddylation inh 44 | Neddyl inh conf inactive
CCN(CC)CCn1c(=S)[nH]c2cc(C(=O)N3CC=C(c4ccccc4)CC3)ccc2c1=O	none (no result: Neddylation inh, HKDC1 inhibitor, PfGluPho inh)
O=S1(=O)N=C(N(CCO)/N=C/c2ccc(Cl)cc2)c2ccccc21	Neddylation inh 47
COCCn1c(C)cc(/C=C(\C#N)C(=O)OC(C)C(=O)Nc2ccc(NC(C)=O)cc2)c1C (stereo not given)	Neddylation inh 52 (no result: M18AAP inhibitor) | Neddyl inh conf inactive
Cc1nc2cc(-c3ccsc3-n3c(C)ccc3C)[nH]n2c(=O)c1Cl	none
COc1ccc(NC(=S)Nc2ccc3nc(C)c(C)nc3c2)cc1	none
CC(=O)Nc1c(C#N)c(-c2ccccc2)c(C#N)c(=O)n1-c1ccc(C)cc1	none (no result: M18AAP inhibitor, HKDC1 inhibitor, PfGluPho inh)
O=C(c1ccc(Br)cc1)N1CCN(Cc2ccccc2)CC1	none
CCOC(=O)N1CCN(C(=O)c2ccc3nc(-c4ccccc4)c(-c4ccccc4)nc3c2)CC1	Neddylation inh 42 | Neddyl inh conf inactive
Nc1c(Cl)cc(Cl)cc1C(=O)OCC(=O)N1CCCC1=O	Neddylation inh 47 (no result: M18AAP inhibitor) | Neddyl inh conf inactive
Cc1cc(N2C(=O)C=CC2=O)c([N+](=O)[O-])cc1C	PfGluPho inh 91.3
CC(C)NC(=O)c1ccc(COc2cc(Cl)ccc2Cl)o1	none
CC(=O)c1ccc(-c2ccc(C(=O)NC3CC(C)(C)NC(C)(C)C3)o2)cc1	Neddylation inh 66 (not shown: M18AAP inhibitor)
CCC(CC)c1nnc(NC(=O)COc2ccc3c(c2)OCO3)s1	M18AAP inhibitor 29.6
Cc1cc(N/N=C\c2ccccc2)nc(-c2ccccc2O)n1	none (not shown: Neddylation inh)
C(=N\Nc1nncc2ccccc12)/c1ccccn1	none
O=C(Cn1nc(-c2ccco2)ccc1=O)Nc1cc(Cl)ccc1Cl	Neddylation inh 47 | Neddyl inh conf inactive
Cc1csc(N2CCN(c3cc4c(cc3Cl)nc(-c3ccncc3)n4CCCN3CCCC3)CC2)n1	Neddylation inh 30 | Neddyl inh conf inactive
COC(=O)c1cnc(NNS(=O)(=O)c2ccc(Cl)cc2)nc1C(F)(F)F	M18AAP inhibitor 28.6
COc1ccccc1NS(=O)(=O)c1cc(NC(=O)c2cccnc2)ccc1N1CCCCC1	none (no result: M18AAP inhibitor)
COCCNC(=O)C(OC(=O)C1=Cc2ccccc2OC1)C(C)C (stereo not given)	none
CCOC(=O)c1[nH]c2ccc(C(=O)OC)cc2c1C(=O)OCC	Neddylation inh 39 | Neddyl inh conf inactive
Cc1ccc(-c2cc(C(=O)NCc3ccccn3)c3ccccc3n2)cc1	Neddylation inh 41 | Neddyl inh conf inactive
Cc1ccc2nc3ccc(N4CCCCCCC4)nn3c(=O)c2c1	Neddylation inh 53 | Neddyl inh conf inactive
Cc1cc(/C=C(/C#N)C(=O)O)c(C)n1CCC(C)C	none
C=COC(=O)CSc1nc(-c2cccs2)ccc1C#N	none
CCOC(=O)N1CCN(C(=O)c2ccc3c(c2)sc2nc(-c4ccc(OC)cc4)cn23)CC1	none (not shown: Neddylation inh)
CC(C(=O)Nc1ccccn1)N1C(=O)c2ccccc2S1(=O)=O (stereo not given)	none (no result: M18AAP inhibitor)
O=c1ccc2cc3c4c(c2o1)CCCN4CCC3	Neddylation inh 49.6
CC(=O)N1CCN(C(=S)c2cccc([N+](=O)[O-])c2)CC1	none
COc1cc2cc(CN(CCCN3CCOCC3)C(=O)Nc3ccccc3F)c(=O)[nH]c2cc1OC	Neddylation inh 40 | Neddyl inh conf inactive
CCNc1ccc2noc3c2c1C(=O)c1ccccc1-3	none
CCOC(=O)COc1ccccc1/C=C\[N+](=O)[O-]	M18AAP inhibitor 31.7
CCCOc1ccc(C=Nc2ccc(OC)c(S(=O)(=O)N3CCOCC3)c2)c(O)c1	none (no result: M18AAP inhibitor)
CCOc1ccc(S(=O)(=O)Nc2ccccc2C(=O)NCc2ccco2)cc1	Neddylation inh 45 | Neddyl inh conf inactive
Cc1cccc2c3c([nH]c12)CCN(C)C3	M18AAP inhibitor 28.7
CC(=O)c1ccc(C(=O)Nc2ccc3c(c2)C(=O)NC3=O)cc1	Neddylation inh 45 | Neddyl inh conf inactive
O=C(COc1ccccc1)Nc1nnc(-c2ccc(Cl)s2)o1	Neddylation inh 37 | Neddyl inh conf inactive
Cc1ccc(C(=O)Nn2cnnc2)cc1	M18AAP inhibitor 28.9
O=C1c2ccc(-c3ccc(Cl)c(C(F)(F)F)c3)cc2S(=O)(=O)c2cccc(C(=O)N3CCN(c4ccc(Cl)cn4)CC3)c21	none (no result: M18AAP inhibitor)
O=C(NCc1nnc(SCC(=O)N2CCOCC2)o1)c1c(F)cccc1F	none
CCCCn1c2nc3ccccc3nc2c2c(=O)n(CC(C)C)cnc21	Neddylation inh 37 (no result: M18AAP inhibitor) | Neddyl inh conf inactive
CCc1noc(C)c1C(=O)Nc1nc(-c2ccccc2)c(C(C)=O)s1	none (no result: M18AAP inhibitor)
NNC(=S)NCc1ccco1	none
COc1ccc(C(=O)NCc2ccon2)cc1OC1CCN(C(C)C)CC1	none
COc1ccc2[nH]c(=O)c(CNc3ccccc3C)cc2c1	none
Cc1ccc(S(=O)(=O)NCC(=O)N(CC2CCCO2)C(C(=O)NCC2CCCO2)C(C)C)cc1 (stereo not given)	none
COc1ccc(O)c(/C=N/NC(=O)CN2CCS(=O)(=O)CC2)c1	Neddylation inh 40 | Neddyl inh conf inactive
COc1ccc(NC(=O)c2sc3nc(N4CCCC4)c4c(c3c2N)CC(C)(C)OC4)cc1	none
CN(Cc1ccc(Cl)cc1)C(=O)COC(=O)c1ccc(-c2ccc(O)cc2)cc1	none (no result: M18AAP inhibitor)

Source: PubChem
